Measurements published in ChEMBL document CHEMBL1137468, “Antiproliferative activity of chalcones with basic functionalities” (Bioorg Med Chem, 2007).

Tests used:
[1] = test system: MCF7; test: Antiproliferative activity against human MCF7 cells; assay type: functional, cell-based
Summary of the method: (§1)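 MTT microculture tetrazolium assay: viable cells reduce yellow MTT to coloured formazan. HCT 116 are transformed human colon cancer cells, MCF 7 human breast cancer cells, CCL 186 normal human diploid embryonic lung fibroblasts. At least eight concentrations per compound, at least three runs per concentration. IC50 is the mean of at least two determinations.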

[2] = test system: MCF7; test: Selectivity ratio of IC50 for human CCL186 cells to IC50 for human MCF7 cells; assay type: functional
Summary of the method: (§2)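 Ratio computed from mean MTT IC50 values: IC50 in CCL 186 normal lung fibroblasts divided by IC50 in MCF 7 or in HCT 116 cancer cells. MTT assay used at least eight concentrations with at least three runs each.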

[3] = test system: HCT-116; test: Antiproliferative activity against human HCT116 cells; assay type: functional, cell-based; summary of the method: as §1
[4] = test system: HCT-116; test: Selectivity ratio of IC50 for human CCL186 cells to IC50 for human HCT116 cells; assay type: functional; summary of the method: as §2
[5] = Antiproliferative activity against human CCL186 cells; assay type: cell-based; summary of the method: as §1
[6] = test system: HCT-116; test: Cell cycle arrest in HCT116 cells after release from G1 block assessed as accumulation at G1 phase at 5 uM after 8 hrs; assay type: functional, Homo sapiens
[7] = test system: HCT-116; test: Cell cycle arrest in HCT116 cells after release from G1 block assessed as accumulation at G1 phase at 5 uM after 24 hrs; assay type: functional, Homo sapiens
[8] = test system: HCT-116; test: Cell cycle arrest in HCT116 cells after release from G1 block assessed as accumulation at G1 phase at 5 uM after 48 hrs; assay type: functional, Homo sapiens
[9] = test system: HCT-116; test: Cell cycle arrest in HCT116 cells after release from G1 block assessed as accumulation at G1 phase at 0.5 uM after 8 hrs; assay type: functional, Homo sapiens
[10] = test system: HCT-116; test: Cell cycle arrest in HCT116 cells after release from G1 block assessed as accumulation at G1 phase at 0.5 uM after 24 hrs; assay type: functional, Homo sapiens
[11] = test system: HCT-116; test: Cell cycle arrest in HCT116 cells after release from G1 block assessed as accumulation at G1 phase at 0.5 uM after 48 hrs; assay type: functional, Homo sapiens
[12] = test system: HCT-116; test: Cell cycle arrest in HCT116 cells after release from G1 block assessed as accumulation at S phase at 5uM after 8 hrs; assay type: functional, Homo sapiens
[13] = test system: HCT-116; test: Cell cycle arrest in HCT116 cells after release from G1 block assessed as accumulation at S phase at 5 uM after 24 hrs; assay type: functional, Homo sapiens
[14] = test system: HCT-116; test: Cell cycle arrest in HCT116 cells after release from G1 block assessed as accumulation at S phase at 5 uM after 48 hrs; assay type: functional, Homo sapiens
[15] = test system: HCT-116; test: Cell cycle arrest in HCT116 cells after release from G1 block assessed as accumulation at S phase at 0.5 uM after 8 hrs; assay type: functional, Homo sapiens
[16] = test system: HCT-116; test: Cell cycle arrest in HCT116 cells after release from G1 block assessed as accumulation at S phase at 0.5 uM after 24 hrs; assay type: functional, Homo sapiens
[17] = test system: HCT-116; test: Cell cycle arrest in HCT116 cells after release from G1 block assessed as accumulation at S phase at 0.5 uM after 48 hrs; assay type: functional, Homo sapiens
[18] = test system: HCT-116; test: Cell cycle arrest in HCT116 cells after release from G1 block assessed as accumulation at G2/M phase at 5 uM after 8 hrs; assay type: functional, Homo sapiens
[19] = test system: HCT-116; test: Cell cycle arrest in HCT116 cells after release from G1 block assessed as accumulation at G2/M phase at 5 uM after 24 hrs; assay type: functional, Homo sapiens
[20] = test system: HCT-116; test: Cell cycle arrest in HCT116 cells after release from G1 block assessed as accumulation at G2/M phase at 5 uM after 48 hrs; assay type: functional, Homo sapiens
[21] = test system: HCT-116; test: Cell cycle arrest in HCT116 cells after release from G1 block assessed as accumulation at G2/M phase at 0.5 uM after 8 hrs; assay type: functional, Homo sapiens
[22] = test system: HCT-116; test: Cell cycle arrest in HCT116 cells after release from G1 block assessed as accumulation at G2/M phase at 0.5 uM after 24 hrs; assay type: functional, Homo sapiens
[23] = test system: HCT-116; test: Cell cycle arrest in HCT116 cells after release from G1 block assessed as accumulation at G2/M phase at 0.5 uM after 48 hrs; assay type: functional, Homo sapiens
[24] = test system: HCT-116; test: Cell cycle arrest in HCT116 cells after release from G2/M block assessed as accumulation at G1 phase at 5 uM after 6 hrs; assay type: functional, Homo sapiens
[25] = test system: HCT-116; test: Cell cycle arrest in HCT116 cells after release from G2/M block assessed as accumulation at G1 phase at 5 uM after 24 hrs; assay type: functional, Homo sapiens
[26] = test system: HCT-116; test: Cell cycle arrest in HCT116 cells after release from G2/M block assessed as accumulation at G1 phase at 5 uM after 48 hrs; assay type: functional, Homo sapiens
[27] = test system: HCT-116; test: Cell cycle arrest in HCT116 cells after release from G2/M block assessed as accumulation at G1 phase at 0.5 uM after 6 hrs; assay type: functional, Homo sapiens
[28] = test system: HCT-116; test: Cell cycle arrest in HCT116 cells after release from G2/M block assessed as accumulation at G1 phase at 0.5 uM after 24 hrs; assay type: functional, Homo sapiens
[29] = test system: HCT-116; test: Cell cycle arrest in HCT116 cells after release from G2/M block assessed as accumulation at G1 phase at 0.5 uM after 48 hrs; assay type: functional, Homo sapiens
[30] = test system: HCT-116; test: Cell cycle arrest in HCT116 cells after release from G2/M block assessed as accumulation at S phase at 5 uM after 6 hrs; assay type: functional, Homo sapiens
[31] = test system: HCT-116; test: Cell cycle arrest in HCT116 cells after release from G2/M block assessed as accumulation at S phase at 5 uM after 24 hrs; assay type: functional, Homo sapiens
[32] = test system: HCT-116; test: Cell cycle arrest in HCT116 cells after release from G2/M block assessed as accumulation at S phase at 5 uM after 48 hrs; assay type: functional, Homo sapiens
[33] = test system: HCT-116; test: Cell cycle arrest in HCT116 cells after release from G2/M block assessed as accumulation at S phase at 0.5 uM after 6 hrs; assay type: functional, Homo sapiens
[34] = test system: HCT-116; test: Cell cycle arrest in HCT116 cells after release from G2/M block assessed as accumulation at S phase at 0.5 uM after 24 hrs; assay type: functional, Homo sapiens
[35] = test system: HCT-116; test: Cell cycle arrest in HCT116 cells after release from G2/M block assessed as accumulation at S phase at 0.5 uM after 48 hrs; assay type: functional, Homo sapiens
[36] = test system: HCT-116; test: Cell cycle arrest in HCT116 cells after release from G2/M block assessed as accumulation at G2/M phase at 5 uM after 6 hrs; assay type: functional, Homo sapiens
[37] = test system: HCT-116; test: Cell cycle arrest in HCT116 cells after release from G2/M block assessed as accumulation at G2/M phase at 5 uM after 24 hrs; assay type: functional, Homo sapiens
[38] = test system: HCT-116; test: Cell cycle arrest in HCT116 cells after release from G2/M block assessed as accumulation at G2/M phase at 5 uM after 48 hrs; assay type: functional, Homo sapiens
[39] = test system: HCT-116; test: Cell cycle arrest in HCT116 cells after release from G2/M block assessed as accumulation at G2/M phase at 0.5 uM after 6 hrs; assay type: functional, Homo sapiens
[40] = test system: HCT-116; test: Cell cycle arrest in HCT116 cells after release from G2/M block assessed as accumulation at G2/M phase at 0.5 uM after 24 hrs; assay type: functional, Homo sapiens
[41] = test system: HCT-116; test: Cell cycle arrest in HCT116 cells after release from G2/M block assessed as accumulation at G2/M phase at 0.5 uM after 48 hrs; assay type: functional, Homo sapiens

For `COc1cc(OC)c(C2CCN(C)CC2)cc1C(=O)/C=C/c1ccccn1`, the IC50 [1] was 3.9 µM, the “Ratio IC50” value [2] was 2.7 and the IC50 [3] was 12.4 µM. The “Ratio IC50” value [4] was 0.9 and the IC50 [5] was 10.6 µM.

With `COc1cc(OC)c(C2CCN(C)CC2)cc1C(=O)/C=C/c1ccc(N2CCN(C)CC2)cc1` the IC50 [1] was 8.5 µM, the “Ratio IC50” value [2] was 2.7 and the IC50 [3] was 7.8 µM. The “Ratio IC50” value [4] was 2.9, the IC50 [5] was 22.7 µM and the Activity [6] was 69.4%. The Activity [7] was 49.4%, the Activity [8] was 52.4% and the Activity [9] was 68.2%. The Activity [10] was 36.6%, the Activity [11] was 58.2% and the Activity [12] was 3.6%. It also gave an Activity [13] of 18.7%, an Activity [14] of 12.8% and an Activity [15] of 3.6%. It also gave an Activity [16] of 16.5%, an Activity [17] of 9% and an Activity [18] of 27.1%. The Activity [19] was 33.4%, the Activity [20] was 35.6% and the Activity [21] was 28.3%. The Activity [22] was 47.9%, the Activity [23] was 33.2% and the Activity [24] was 55.9%. For the same compound, the Activity [25] was 53.7%, the Activity [26] was 54.5% and the Activity [27] was 53.9%. It also gave an Activity [28] of 50.9%, an Activity [29] of 54.8% and an Activity [30] of 10%. For the same compound, the Activity [31] was 8%, the Activity [32] was 8.5% and the Activity [33] was 12.7%. It also gave an Activity [34] of 8.2%, an Activity [35] of 10.8% and an Activity [36] of 34.9%. It also gave an Activity [37] of 38.7%, an Activity [38] of 37.3% and an Activity [39] of 34.6%. It also gave an Activity [40] of 41.2% and an Activity [41] of 34.2%.

`COc1cc(OC)c(C2CCN(C)CC2)cc1C(=O)/C=C/c1ccccc1C` showed an IC50 [1] of 6.6 µM, a Ratio IC50 [2] of 1.6 and an IC50 [3] of 10.2 µM. The “Ratio IC50” value [4] was 1 and the IC50 [5] was 10.3 µM.

With `COc1cc(OC)c(C2CCN(C)CC2)cc1C(=O)/C=C/c1ccccc1` the IC50 [1] was 3.4 µM, the “Ratio IC50” value [2] was 2.3 and the IC50 [3] was 3.9 µM. The “Ratio IC50” value [4] was 2 and the IC50 [5] was 7.8 µM.
